≈ marks a conversion by molar mass, not a printed value. Calls of active or inactive are those of the source. No cut-off for these calls is given here.
Legend:
Moraxella catarrhalis [1] = assay: Antimicrobial activity against Moraxella catarrhalis clinical isolates incubated for 48 hrs by microdilution broth method; assay type: functional
How it was run: (§1)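 Stocks in DMSO were diluted at least 10-fold into Mueller-Hinton broth, then 2-fold serially diluted in MH from 500 to 15.6 μg/ml. Bacteria were added, with DMSO-only dilution controls, and incubated at 37 °C for 48 h. Growth was scored at 24 and 48 h. MIC was the lowest concentration with no growth. Run in quadruplicate.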

Moraxella catarrhalis [2] = assay: Bactericidal activity against Moraxella catarrhalis clinical isolates incubated for 48 hrs by microdilution broth method and standard plating method; assay type: functional
How it was run: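 Broth microdilution in Mueller-Hinton broth, 2-fold series from 500 to 15.6 μg/ml, with DMSO-only controls, 37 °C for 48 h. Wells showing no growth were plated (10 μL) on MH agar. MBC was the lowest concentration giving no growth on plating. Run in quadruplicate.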

[3] = tested on: Mycobacterium tuberculosis; assay: Antimicrobial activity against Mycobacterium tuberculosis H37Rv incubated for 48 hrs by microdilution broth method; assay type: functional
Staphylococcus aureus = assay: Antimicrobial activity against Staphylococcus aureus ATCC 25923 incubated for 48 hrs by microdilution broth method; assay type: functional, organism-based; how it was run: as §1
Escherichia coli [4] = assay: Antimicrobial activity against Escherichia coli ATCC 25922 incubated for 48 hrs by microdilution broth method; assay type: functional, organism-based; how it was run: as §1
Enterococcus faecalis = assay: Antimicrobial activity against Enterococcus faecalis ATCC 29212 incubated for 48 hrs by microdilution broth method; assay type: functional, organism-based; how it was run: as §1
Pseudomonas aeruginosa = assay: Antimicrobial activity against Pseudomonas aeruginosa ATCC 27853 incubated for 48 hrs by microdilution broth method; assay type: functional, organism-based; how it was run: as §1
Escherichia coli [5] = assay: Antimicrobial activity against broad spectrum beta-lactamase producing Escherichia coli MISC 206 incubated for 48 hrs by microdilution broth method; assay type: functional, organism-based; how it was run: as §1
Escherichia coli [6] = assay: Antimicrobial activity against broad spectrum beta-lactamase producing Escherichia coli GB 8 incubated for 48 hrs by microdilution broth method; assay type: functional, organism-based; how it was run: as §1
Escherichia coli [7] = assay: Antimicrobial activity against extended spectrum beta-lactamase producing Escherichia coli MISC 262 incubated for 48 hrs by microdilution broth method; assay type: functional, organism-based; how it was run: as §1
Citrobacter freundii [8] = assay: Antimicrobial activity against extended spectrum beta-lactamase producing Citrobacter freundii Citro 314 incubated for 48 hrs by microdilution broth method; assay type: functional, organism-based; how it was run: as §1
Klebsiella pneumoniae [9] = assay: Antimicrobial activity against AmpC producing Klebsiella pneumoniae MISC 304 incubated for 48 hrs by microdilution broth method; assay type: functional, organism-based; how it was run: as §1
Klebsiella pneumoniae [10] = assay: Antimicrobial activity against AmpC producing Klebsiella pneumoniae KLEB 249 incubated for 48 hrs by microdilution broth method; assay type: functional, organism-based; how it was run: as §1
Citrobacter freundii [11] = assay: Antimicrobial activity against AmpC producing Citrobacter freundii CITRO 21 incubated for 48 hrs by microdilution broth method; assay type: functional, organism-based; how it was run: as §1
[12] = tested on: Stenotrophomonas maltophilia; assay: Antimicrobial activity against metallo beta-lactamases producing Stenotrophomonas maltophilia GM24 incubated for 48 hrs by microdilution broth method; assay type: functional, organism-based; how it was run: as §1
Acinetobacter baumannii [13] = assay: Antimicrobial activity against extended spectrum beta-lactamase and carbapenemase producing Acinetobacter baumannii L185 incubated for 48 hrs by microdilution broth method; assay type: functional, organism-based; how it was run: as §1
Acinetobacter baumannii [14] = assay: Antimicrobial activity against extended spectrum beta-lactamase and carbapenemase producing Acinetobacter baumannii L186 incubated for 48 hrs by microdilution broth method; assay type: functional, organism-based; how it was run: as §1
Acinetobacter baumannii [15] = assay: Antimicrobial activity against extended spectrum beta-lactamase and carbapenemase producing Acinetobacter baumannii L187 incubated for 48 hrs by microdilution broth method; assay type: functional, organism-based; how it was run: as §1
Klebsiella pneumoniae [16] = assay: Antimicrobial activity against extended spectrum beta-lactamase and carbapenemase producing Klebsiella pneumoniae KPC L133 incubated for 48 hrs by microdilution broth method; assay type: functional, organism-based; how it was run: as §1
Klebsiella pneumoniae [17] = assay: Antimicrobial activity against extended spectrum beta-lactamase and carbapenemase producing Klebsiella pneumoniae ESBL L174 incubated for 48 hrs by microdilution broth method; assay type: functional, organism-based; how it was run: as §1
Escherichia coli [18] = assay: Antimicrobial activity against extended spectrum beta-lactamase and carbapenemase producing Escherichia coli ESBL L108 incubated for 48 hrs by microdilution broth method; assay type: functional, organism-based; how it was run: as §1
Escherichia coli [19] = assay: Antimicrobial activity against extended spectrum beta-lactamase and carbapenemase producing Escherichia coli ESBL L109 incubated for 48 hrs by microdilution broth method; assay type: functional, organism-based; how it was run: as §1

## O=C1CC(Sc2ccccc2)N1C(=O)NCc1ccccc1 (racemic)
Moraxella catarrhalis [1]
  MIC: 12.5 µg/mL (≈ 40 µM)
Moraxella catarrhalis [2]
  MBC: 12.5 µg/mL (≈ 40 µM)
[3]
  MIC: 6.25 µg/mL (≈ 20 µM)
Staphylococcus aureus
  MIC: inactive
Escherichia coli [4]
  MIC: inactive
Enterococcus faecalis
  MIC: inactive
Pseudomonas aeruginosa
  MIC: inactive
Escherichia coli [5]
  MIC: inactive
Escherichia coli [6]
  MIC: inactive
Escherichia coli [7]
  MIC: inactive
Citrobacter freundii [8]
  MIC: inactive
Klebsiella pneumoniae [9]
  MIC: inactive
Klebsiella pneumoniae [10]
  MIC: inactive
Citrobacter freundii [11]
  MIC: inactive
[12]
  MIC: inactive
Acinetobacter baumannii [13]
  MIC: inactive
Acinetobacter baumannii [14]
  MIC: inactive
Acinetobacter baumannii [15]
  MIC: inactive
Klebsiella pneumoniae [16]
  MIC: inactive
Klebsiella pneumoniae [17]
  MIC: inactive
Escherichia coli [18]
  MIC: inactive
Escherichia coli [19]
  MIC: inactive

## O=C1CC(Sc2ccccc2F)N1C(=O)NCc1ccccc1 (racemic)
Moraxella catarrhalis [1]
  MIC: 25 µg/mL (≈ 75.7 µM)
Moraxella catarrhalis [2]
  MBC: 50 µg/mL (≈ 151 µM)
[3]
  MIC: 3.13 µg/mL (≈ 9.47 µM)
Staphylococcus aureus
  MIC: inactive
Escherichia coli [4]
  MIC: inactive
Enterococcus faecalis
  MIC: inactive
Pseudomonas aeruginosa
  MIC: inactive
Escherichia coli [5]
  MIC: inactive
Escherichia coli [6]
  MIC: inactive
Escherichia coli [7]
  MIC: inactive
Citrobacter freundii [8]
  MIC: inactive
Klebsiella pneumoniae [9]
  MIC: inactive
Klebsiella pneumoniae [10]
  MIC: inactive
Citrobacter freundii [11]
  MIC: inactive
[12]
  MIC: inactive
Acinetobacter baumannii [13]
  MIC: inactive
Acinetobacter baumannii [14]
  MIC: inactive
Acinetobacter baumannii [15]
  MIC: inactive
Klebsiella pneumoniae [16]
  MIC: inactive
Klebsiella pneumoniae [17]
  MIC: inactive
Escherichia coli [18]
  MIC: inactive
Escherichia coli [19]
  MIC: inactive

## O=C1CC(Sc2cccc(F)c2)N1C(=O)NCc1ccccc1 (racemic)
Moraxella catarrhalis [1]
  MIC: 25 µg/mL (≈ 75.7 µM)
Moraxella catarrhalis [2]
  MBC: 100 µg/mL (≈ 303 µM)
Staphylococcus aureus
  MIC: inactive
Escherichia coli [4]
  MIC: inactive
Enterococcus faecalis
  MIC: inactive
Pseudomonas aeruginosa
  MIC: inactive
Escherichia coli [5]
  MIC: inactive
Escherichia coli [6]
  MIC: inactive
Escherichia coli [7]
  MIC: inactive
Citrobacter freundii [8]
  MIC: inactive
Klebsiella pneumoniae [9]
  MIC: inactive
Klebsiella pneumoniae [10]
  MIC: inactive
Citrobacter freundii [11]
  MIC: inactive
[12]
  MIC: inactive
Acinetobacter baumannii [13]
  MIC: inactive
Acinetobacter baumannii [14]
  MIC: inactive
Acinetobacter baumannii [15]
  MIC: inactive
Klebsiella pneumoniae [16]
  MIC: inactive
Klebsiella pneumoniae [17]
  MIC: inactive
Escherichia coli [18]
  MIC: inactive
Escherichia coli [19]
  MIC: inactive

## O=C1CC(Sc2ccc(F)cc2)N1C(=O)NCc1ccccc1 (racemic)
Moraxella catarrhalis [1]
  MIC: 25 µg/mL (≈ 75.7 µM)
Moraxella catarrhalis [2]
  MBC: 25 µg/mL (≈ 75.7 µM)
[3]
  MIC: 6.25 µg/mL (≈ 18.9 µM)
Staphylococcus aureus
  MIC: inactive
Escherichia coli [4]
  MIC: inactive
Enterococcus faecalis
  MIC: inactive
Pseudomonas aeruginosa
  MIC: inactive
Escherichia coli [5]
  MIC: inactive
Escherichia coli [6]
  MIC: inactive
Escherichia coli [7]
  MIC: inactive
Citrobacter freundii [8]
  MIC: inactive
Klebsiella pneumoniae [9]
  MIC: inactive
Klebsiella pneumoniae [10]
  MIC: inactive
Citrobacter freundii [11]
  MIC: inactive
[12]
  MIC: inactive
Acinetobacter baumannii [13]
  MIC: inactive
Acinetobacter baumannii [14]
  MIC: inactive
Acinetobacter baumannii [15]
  MIC: inactive
Klebsiella pneumoniae [16]
  MIC: inactive
Klebsiella pneumoniae [17]
  MIC: inactive
Escherichia coli [18]
  MIC: inactive
Escherichia coli [19]
  MIC: inactive

## O=C1CC(Sc2ccc(F)c(F)c2)N1C(=O)NCc1ccccc1 (racemic)
Moraxella catarrhalis [1]
  MIC: 12.5 µg/mL (≈ 35.9 µM)
Moraxella catarrhalis [2]
  MBC: 25 µg/mL (≈ 71.8 µM)
[3]
  MIC: 6.25 µg/mL (≈ 17.9 µM)
Staphylococcus aureus
  MIC: inactive
Escherichia coli [4]
  MIC: inactive
Enterococcus faecalis
  MIC: inactive
Pseudomonas aeruginosa
  MIC: inactive
Escherichia coli [5]
  MIC: inactive
Escherichia coli [6]
  MIC: inactive
Escherichia coli [7]
  MIC: inactive
Citrobacter freundii [8]
  MIC: inactive
Klebsiella pneumoniae [9]
  MIC: inactive
Klebsiella pneumoniae [10]
  MIC: inactive
Citrobacter freundii [11]
  MIC: inactive
[12]
  MIC: inactive
Acinetobacter baumannii [13]
  MIC: inactive
Acinetobacter baumannii [14]
  MIC: inactive
Acinetobacter baumannii [15]
  MIC: inactive
Klebsiella pneumoniae [16]
  MIC: inactive
Klebsiella pneumoniae [17]
  MIC: inactive
Escherichia coli [18]
  MIC: inactive
Escherichia coli [19]
  MIC: inactive

## O=C1CC(Sc2cccc(C(F)(F)F)c2)N1C(=O)NCc1ccccc1 (racemic)
Moraxella catarrhalis [1]
  MIC: 3.12 µg/mL (≈ 8.22 µM)
Moraxella catarrhalis [2]
  MBC: 6.25 µg/mL (≈ 16.4 µM)
[3]
  MIC: 25 µg/mL (≈ 65.7 µM)
Staphylococcus aureus
  MIC: inactive
Escherichia coli [4]
  MIC: inactive
Enterococcus faecalis
  MIC: inactive
Pseudomonas aeruginosa
  MIC: inactive
Escherichia coli [5]
  MIC: inactive
Escherichia coli [6]
  MIC: inactive
Escherichia coli [7]
  MIC: inactive
Citrobacter freundii [8]
  MIC: inactive
Klebsiella pneumoniae [9]
  MIC: inactive
Klebsiella pneumoniae [10]
  MIC: inactive
Citrobacter freundii [11]
  MIC: inactive
[12]
  MIC: inactive
Acinetobacter baumannii [13]
  MIC: inactive
Acinetobacter baumannii [14]
  MIC: inactive
Acinetobacter baumannii [15]
  MIC: inactive
Klebsiella pneumoniae [16]
  MIC: inactive
Klebsiella pneumoniae [17]
  MIC: inactive
Escherichia coli [18]
  MIC: inactive
Escherichia coli [19]
  MIC: inactive

## O=C1CC(Sc2ccc(C(F)(F)F)cc2)N1C(=O)NCc1ccccc1 (racemic)
Moraxella catarrhalis [1]
  MIC: 1.62 µg/mL (≈ 4.27 µM)
Moraxella catarrhalis [2]
  MBC: 12.5 µg/mL (≈ 32.9 µM)
[3]
  MIC: 12.5 µg/mL (≈ 32.9 µM)
Staphylococcus aureus
  MIC: inactive
Escherichia coli [4]
  MIC: inactive
Enterococcus faecalis
  MIC: inactive
Pseudomonas aeruginosa
  MIC: inactive
Escherichia coli [5]
  MIC: inactive
Escherichia coli [6]
  MIC: inactive
Escherichia coli [7]
  MIC: inactive
Citrobacter freundii [8]
  MIC: inactive
Klebsiella pneumoniae [9]
  MIC: inactive
Klebsiella pneumoniae [10]
  MIC: inactive
Citrobacter freundii [11]
  MIC: inactive
[12]
  MIC: inactive
Acinetobacter baumannii [13]
  MIC: inactive
Acinetobacter baumannii [14]
  MIC: inactive
Acinetobacter baumannii [15]
  MIC: inactive
Klebsiella pneumoniae [16]
  MIC: inactive
Klebsiella pneumoniae [17]
  MIC: inactive
Escherichia coli [18]
  MIC: inactive
Escherichia coli [19]
  MIC: inactive

## O=C1CC(Sc2cc(C(F)(F)F)cc(C(F)(F)F)c2)N1C(=O)NCc1ccccc1 (racemic)
Moraxella catarrhalis [1]
  MIC: 6.25 µg/mL (≈ 13.9 µM)
Moraxella catarrhalis [2]
  MBC: 6.25 µg/mL (≈ 13.9 µM)
[3]
  MIC: 6.25 µg/mL (≈ 13.9 µM)
Staphylococcus aureus
  MIC: inactive
Escherichia coli [4]
  MIC: inactive
Enterococcus faecalis
  MIC: inactive
Pseudomonas aeruginosa
  MIC: inactive
Escherichia coli [5]
  MIC: inactive
Escherichia coli [6]
  MIC: inactive
Escherichia coli [7]
  MIC: inactive
Citrobacter freundii [8]
  MIC: inactive
Klebsiella pneumoniae [9]
  MIC: inactive
Klebsiella pneumoniae [10]
  MIC: inactive
Citrobacter freundii [11]
  MIC: inactive
[12]
  MIC: inactive
Acinetobacter baumannii [13]
  MIC: inactive
Acinetobacter baumannii [14]
  MIC: inactive
Acinetobacter baumannii [15]
  MIC: inactive
Klebsiella pneumoniae [16]
  MIC: inactive
Klebsiella pneumoniae [17]
  MIC: inactive
Escherichia coli [18]
  MIC: inactive
Escherichia coli [19]
  MIC: inactive

— ChEMBL document CHEMBL3392996, “Non-transpeptidase binding arylthioether β-lactams active against Mycobacterium tuberculosis and Moraxella catarrhalis” (2015)
